Experimental data taken from ChEMBL document CHEMBL1146581, “Induction of apoptosis by xanthones from mangosteen in human leukemia cell lines” (J Nat Prod, 2003).
The source made the active and inactive calls. The rule behind the calls is not given here.

Columns and labels:
HL-60 [1] = experiment: Cytotoxicity against human HL60 cells assessed as cell viability after 72 hrs by Trypan blue exclusion test; type: functional, cell-based; conditions: HL-60, 72 h
Procedure, shortened: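 HL60 (RIKEN Cell Bank) in RPMI-1640 with 10% heat-inactivated FBS, seeded at 1 × 10^5/mL. Exposed for 72 h to 5–40 µM compound added in DMSO (final 0.1% v/v). Viable cells counted by trypan blue dye exclusion. IC50 read from concentration–growth curves. Means ± SD of three experiments.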

K562 [2] = experiment: Induction of apoptosis in human K562 cells assessed as nuclear condensation and fragmentation at 10 uM after 24 hrs using Hoechst stain by fluorescence microscopy; type: functional, cell-based
Procedure, shortened: (§1)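 Cells treated 24 h at 10 µM. Hoechst 33342 was added to the medium at 5 µg/mL for 30 min. Cells were then washed in PBS and nuclear condensation/fragmentation was scored by fluorescence microscopy (×400).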

HL-60 [3] = experiment: Induction of apoptosis in human HL60 cells assessed as caspase 3 activation at 10 uM by Western blot; type: functional, cell-based
Procedure, shortened: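 HL60 treated with 10 µM over a time course. Lysis was in Tris pH 7.4/NP-40/deoxycholate/SDS buffer with protease inhibitors, 30 min on ice. 10 µg protein was run on a 5–20% SDS gradient gel and blotted to PVDF. The blot was probed overnight at 4 °C with rabbit anti-caspase-3, then HRP anti-rabbit, and detected by ECL. Pro (32 kD) and active (19/17 kD) forms were read.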

NB-4 [4] = experiment: Cytotoxicity against human NB4 cells assessed as cell viability at 10 uM after 72 hrs by Trypan blue exclusion test; type: functional, cell-based
Procedure, shortened: (§2)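 Leukemia lines (RIKEN Cell Bank) grown in RPMI-1640 with 10% heat-inactivated FBS. Growth curves were followed at 1, 2, 5 and 10 µM compound delivered in DMSO (final 0.1% v/v), with untreated controls. Viable cell number counted by trypan blue dye exclusion in a counting chamber.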

HL-60 [5] = experiment: Induction of apoptosis in human HL60 cells assessed as DNA ladder formation at 10 uM after 24 hrs by agarose gel electrophoresis; type: functional, cell-based
HL-60 [6] = experiment: Induction of apoptosis in human HL60 cells assessed as nuclear condensation and fragmentation at 10 uM after 24 hrs using Hoechst stain by fluorescence microscopy; type: functional, cell-based; procedure, shortened: as §1
U-937 [7] = experiment: Induction of apoptosis in human U937 cells assessed as nuclear condensation and fragmentation at 10 uM after 24 hrs using Hoechst stain by fluorescence microscopy; type: functional, cell-based; procedure, shortened: as §1
NB-4 [8] = experiment: Induction of apoptosis in human NB4 cells assessed as DNA ladder formation at 10 uM after 24 hrs by agarose gel electrophoresis; type: functional, cell-based
U-937 [9] = experiment: Cytotoxicity against human U937 cells assessed as cell viability at 5 uM after 72 hrs by Trypan blue exclusion test; type: functional, cell-based; procedure, shortened: as §2
U-937 [10] = experiment: Cytotoxicity against human U937 cells assessed as cell viability at 10 uM after 72 hrs by Trypan blue exclusion test; type: functional, cell-based; procedure, shortened: as §2
NB-4 [11] = experiment: Induction of apoptosis in human NB4 cells assessed as nuclear condensation and fragmentation at 10 uM after 24 hrs using Hoechst stain by fluorescence microscopy; type: functional, cell-based; procedure, shortened: as §1
K562 [12] = experiment: Induction of apoptosis in human K562 cells assessed as DNA ladder formation at 10 uM after 24 hrs by agarose gel electrophoresis; type: functional, cell-based
NB-4 [13] = experiment: Cytotoxicity against human NB4 cells assessed as cell viability at 5 uM after 72 hrs by Trypan blue exclusion test; type: functional, cell-based; procedure, shortened: as §2
K562 [14] = experiment: Cytotoxicity against human K562 cells assessed as cell viability at 5 uM after 72 hrs by Trypan blue exclusion test; type: functional, cell-based; procedure, shortened: as §2
K562 [15] = experiment: Cytotoxicity against human K562 cells assessed as cell viability at 10 uM after 72 hrs by Trypan blue exclusion test; type: functional, cell-based; procedure, shortened: as §2
PBMC = experiment: Cytotoxicity against concanavalin A-stimulated human PBMC cells at 10 uM after 72 hrs by Trypan blue exclusion test; type: cell-based
Procedure, shortened: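 Lymphocytes from healthy donors in RPMI-1640 with 10% heat-inactivated FBS, stimulated with concanavalin-A (75 µg/mL) for 48 h, then exposed to compound in DMSO (final 0.1% v/v). Viable cells counted by trypan blue dye exclusion in a counting chamber.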

U-937 [16] = experiment: Induction of apoptosis in human U937 cells assessed as DNA ladder formation at 10 uM after 24 hrs by agarose gel electrophoresis; type: functional, cell-based

Q: `CC(C)=CCc1c(O)cc2oc3cc(O)c(O)c(CC=C(C)C)c3c(=O)c2c1O` was tested. Which IC50 (HL-60 [1]) did it give?
A: 6.1 µM

Q: For `COc1cc2oc3cc(O)c(OC)c(CC=C(C)C)c3c(=O)c2c(O)c1CC=C(C)C`, which IC50 (HL-60 [1]) is on record?
A: 7.6 µM

Q: How did the IC50 (HL-60 [1]) turn out when `COc1cc2oc3ccc(O)cc3c(=O)c2c(O)c1CC=C(C)C` was run?
A: 23.6 µM

Q: Which IC50 (HL-60 [1]) does the source give for `CC(C)=CCc1c(O)cc2oc3c(CC=C(C)C)c(O)c(O)c(CC=C(C)C)c3c(=O)c2c1O` [GARCINONE E] here?
A: 15 µM

Q: `CC(C)=CCC/C(C)=C/Cc1c(O)cc2oc3c(O)cccc3c(=O)c2c1O` [MANGOSTINONE] was tested. Which IC50 (HL-60 [1]) did it give?
A: 19 µM

Q: Which Activity (K562 [2]) does the source give for `COc1c(O)cc2oc3cc(O)c(CC=C(C)C)c(O)c3c(=O)c2c1CC=C(C)C` [MANGOSTIN] here?
A: Active

Q: And the Activity (HL-60 [3])?
A: Active

Q: And the Activity (NB-4 [4])?
A: Active

Q: What about the Activity (HL-60 [5]) of the same compound?
A: Active

Q: What about the Activity (HL-60 [6]) of the same compound?
A: Active

Q: And the Activity (U-937 [7])?
A: Active

Q: And the Activity (NB-4 [8])?
A: Active

Q: What about the Activity (U-937 [9]) of the same compound?
A: Active

Q: What about the Activity (U-937 [10]) of the same compound?
A: Active

Q: What about the Activity (NB-4 [11]) of the same compound?
A: Active

Q: And the Activity (K562 [12])?
A: Active

Q: What about the Activity (NB-4 [13]) of the same compound?
A: Active

Q: And the Activity (K562 [14])?
A: Active

Q: What about the Activity (K562 [15]) of the same compound?
A: Active

Q: What about the Activity (PBMC) of the same compound?
A: Non-toxic

Q: And the IC50 (HL-60 [1])?
A: 6.8 µM

Q: And the Activity (U-937 [16])?
A: Active
